The results in this text go back to ChEMBL document CHEMBL4130516, “Immunomodulatory Polyketides from a Phoma-like Fungus Isolated from a Soft Coral” (J Nat Prod, 2017).

The test system of data set [1] is Splenocyte. The data set is described as follows: Immunomodulatory activity in Con A-stimulated C57BL/6 mouse splenocytes assessed as increase in ratio of CD4+/[…] cells at 3 uM by PE-CD3 staining based flow cytometry. It counts as functional, cell-based. The method, boiled down: (§1)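 C57BL/6 mouse splenocytes, Con A-stimulated (Con A 5 μg/mL as control), were incubated with compounds at 3 μM for 24 h. Cells were stained with PE-CD3, FITC-CD4 and PerCP/Cy5.5-CD8. Flow cytometry gave the percentage of CD3+, CD4+ and CD8+ T cells and the CD4+/CD8+ ratio. Values are means ± SD, n = 3.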
(In general: A flow cytometer gives signals particle by particle.)

Data set [2] concerns A549. Put plainly: Cytotoxicity in human A549 cells assessed as reduction in cell viability at 30 uM incubated for CellTiter-Blue cell viability assay. It is filed as functional, cell-based. The gist of the method: (§2)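 Cells were treated with compounds at 30 μM for 48 h at 37 °C in 5% CO2. Media were DMEM + 10% FBS for A549, HCT116 and MCF-7, and MEM for DAOY. Adriamycin was the positive control. Relative viability was read by CellTiter-Blue at 530/590 nm.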
(Alamar Blue is a resazurin reagent that responds to reducing activity.)

Data set [3] deals with Splenocyte. The data set is described as follows: Immunomodulatory activity in C57BL/6 mouse splenocytes assessed as increase in CD3+T cell proliferation at 3 uM by PE-CD3 staining based flow cytometry. It counts as functional.
Data set [4] deals with HCT-116. The data set is described as follows: Cytotoxicity in human HCT116 cells assessed as reduction in cell viability at 30 uM incubated for CellTiter-Blue cell viability assay. It is filed as functional, cell-based. The gist of the method: as §2
Data set [5] relates to MCF7. The data set is described as follows: Cytotoxicity in human MCF7 cells assessed as reduction in cell viability at 30 uM incubated for CellTiter-Blue cell viability assay. It is filed as functional, cell-based. The method, boiled down:
as §2

For data set [6], the system named is Splenocyte. Put plainly: Induction of apoptosis in Con A-stimulated C57BL/6 mouse splenocytes at 3 uM by flow cytometry. It is filed as cell-based. The method, boiled down:
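C57BL/6 mouse splenocytes (2 × 10^6 cells/mL) were incubated with compounds at 3 μM for 24 h, with Con A (5 μg/mL) as positive control. Cells were washed with PBS and immediately analysed for apoptosis by flow cytometry.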

The subject of data set [7] is Daoy. The data set is described as follows: Cytotoxicity in human DaOY cells assessed as reduction in cell viability at 30 uM incubated for CellTiter-Blue cell viability assay. It counts as functional, cell-based. The method, boiled down:
as §2

Data set [8] relates to Splenocyte. The data set is described as follows: Immunomodulatory activity in Con A-stimulated C57BL/6 mouse splenocytes assessed as increase in CD3+T cell proliferation at 3 uM by PE-CD3 staining based flow cytometry. It counts as functional. The gist of the method:
as §1

Active and inactive are the calls of the source. The rule behind the calls is not given here.

Consider `C[C@@]1(O)CC[C@H]2[C@@H](C=C[C@@]3(C)OC(=O)C[C@H](O)[C@]23C)C1`, for which the outcome in data set [1] was Active. For the same compound, the result in data set [2], in data set [3], in data set [4], in data set [5], in data set [7] and in data set [8] was inactive. Further, the Activity entry in data set [6] is “Non-Toxic”.
With `CC(=O)OCCC(=O)[C@]1(C)[C@H]2CC[C@@](C)(O)C[C@@H]2C=C[C@@]1(C)O`, the outcome in data set [2], in data set [4], in data set [5] and in data set [7] was inactive. The Activity result in data set [6] is “Non-Toxic”.
As to `C[C@H]1CC[C@H]2[C@H](C1)[C@H](Cl)[C@@H](O)[C@@](C)(O)[C@]2(C)C(=O)CCO`, in data set [1], the outcome was Active. Also, the outcome in data set [2], in data set [3], in data set [4], in data set [5], in data set [7] and in data set [8] was inactive. Moreover, the Activity entry in data set [6] was “Non-Toxic”.
On to `CC(=O)OCCC(=O)[C@]1(C)[C@H]2CC[C@H](C)C[C@@H]2[C@H](Cl)[C@@H](O)[C@@]1(C)O`, for which the result in data set [2], in data set [4], in data set [5] and in data set [7] was inactive. For the same compound, in data set [6], the Activity result is “Non-Toxic”.
On to `C[C@H]1CC[C@H]2[C@@H](C=C[C@@](C)(O)[C@]2(C)C(=O)CCO)C1`, for which the result in data set [2], in data set [4], in data set [5] and in data set [7] was inactive. The result in data set [3] and in data set [8] was Active. Besides, in data set [6], the Activity entry is “Non-Toxic”.
For `CC(=O)[C@]1(C)[C@H]2CC[C@@](C)(O)C[C@@H]2C=C[C@@]1(C)O`, the outcome in data set [2], in data set [3], in data set [4], in data set [5], in data set [7] and in data set [8] was inactive. The Activity result in data set [6] is recorded as “Non-Toxic”.
Take `C[C@H]1CC[C@H]2[C@@H](C=C[C@@](C)(O)[C@]2(C)C(=O)O)C1`: the result in data set [2], in data set [4], in data set [5] and in data set [7] was inactive. In addition, the outcome in data set [3] and in data set [8] was Active. The Activity result in data set [6] is listed as “Non-Toxic”.
For `C[C@H]1CC[C@H]2C(=C[C@@H](O)[C@@](C)(O)[C@]2(C)C(=O)CCO)C1`, the outcome in data set [2], in data set [3], in data set [4], in data set [5], in data set [7] and in data set [8] was inactive. Also, the Activity entry in data set [6] is reported as “Non-Toxic”.
Regarding `C[C@@]1(O)CC[C@H]2[C@@H](C=C[C@]3(C)OCC[C@H](O)[C@]23C)C1`, the result in data set [2], in data set [3], in data set [4], in data set [5], in data set [7] and in data set [8] was inactive. Besides, the Activity entry in data set [6] was “Non-Toxic”.
For `CC(=O)[C@@]1(C)C(C)=C[C@H](O)[C@H]2C[C@](C)(O)CC[C@@H]21`, the result in data set [1] was Active. Besides, the outcome in data set [2], in data set [4], in data set [5] and in data set [7] was inactive. In addition, the Activity result in data set [6] is reported as “Non-Toxic”.
As to `C[C@@]1(O)CC[C@H]2[C@@H](C=C[C@@]3(C)OC(=O)CC[C@]23C)C1`, the outcome in data set [2], in data set [3], in data set [4], in data set [5], in data set [7] and in data set [8] was inactive. In addition, the Activity result in data set [6] was “Non-Toxic”.
`CC(=O)[C@]1(C)[C@H]2CC[C@H](C)C[C@@H]2[C@H](Cl)[C@@H](O)[C@@]1(C)O`: the outcome in data set [2], in data set [4], in data set [5] and in data set [7] was inactive. In addition, in data set [6], the Activity entry is given as “Non-Toxic”.
Take `CC(=O)OCCC(=O)[C@]1(C)[C@H]2CC[C@H](C)C[C@@H]2C=C[C@@]1(C)O`: in data set [1], the outcome was Active. The outcome in data set [2], in data set [3], in data set [4], in data set [5], in data set [7] and in data set [8] was inactive. Besides, in data set [6], the Activity entry is listed as “Non-Toxic”.
For the compound `C[C@@]1(O)CC[C@H]2[C@H](C1)[C@@H]1O[C@@H]1[C@@]1(C)OC(=O)CC[C@]21C`, the result in data set [2], in data set [4], in data set [5] and in data set [7] was inactive. For the same compound, the Activity result in data set [6] was “Non-Toxic”.
As to `C[C@H]1CC[C@H]2[C@H](C1)[C@@H](O)[C@@H]1O/C(=C\C=O)[C@@]2(C)[C@]1(C)O`, the result in data set [2], in data set [4], in data set [5] and in data set [7] was inactive. Besides, the Activity result in data set [6] was “Non-Toxic”.
For the compound `C[C@@]1(O)CC[C@H]2[C@](O)(C1)[C@@H]1O[C@@H]1[C@@]1(C)OC(=O)CC[C@]21C`, the outcome in data set [2], in data set [4], in data set [5] and in data set [7] was inactive. In addition, the result in data set [3] and in data set [8] was Active. In addition, the Activity entry in data set [6] was “Non-Toxic”.
